Data on 25 compounds can be found in ChEMBL document CHEMBL1142365, “Synthesis and evaluation of stilbenylbenzoxazole and stilbenylbenzothiazole derivatives for detecting beta-amyloid fibrils” (Bioorg Med Chem Lett, 2008).

The assay in a line: Displacement of [125I]TZDM from beta amyloid protein 42. In outline:
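Competition binding against [125I]TZDM on pre-formed Ab42 aggregates. Mixtures incubated 3 h at room temperature. Bound and free radioligand separated by vacuum filtration through GF/B filters, then two washes with 10% EtOH at room temperature. Filter-bound radioactivity counted by gamma counter. Ki obtained by nonlinear regression of the inhibition data.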
The Ki is the dissociation constant of the complex between target and ligand, obtained from inhibition or displacement. For `Nc1ccc(/C=C/c2ccc(-c3nc4cc(OCCF)ccc4s3)cc2)cc1`, the Ki is 0.41 nM.
Consider `CNc1ccc(/C=C/c2ccc(-c3nc4cc(OCCF)ccc4s3)cc2)cc1`, for which the affinity, expressed as Ki, was 0.1 nM.
Compound `Nc1ccc(/C=C/c2ccc(-c3nc4cc(OCCF)ccc4o3)cc2)cc1` gave an inhibitory constant (Ki) of 0.32 nM.
The value for `CNc1ccc(/C=C/c2ccc(-c3nc4cc(OCCCF)ccc4s3)cc2)cc1` was 0.38 nM; that for `CN(C)c1ccc(/C=C/c2ccc(-c3nc4cc(OCCCF)ccc4s3)cc2)cc1` was 0.49 nM.
In the case of `CNc1ccc(/C=C/c2ccc(-c3nc4ccc(OCCF)cc4o3)cc2)cc1`, the Ki was 0.5 nM.
Compound `Nc1ccc(/C=C/c2ccc(-c3nc4ccc(OCCF)cc4o3)cc2)cc1` returned a Ki of 0.47 nM.
In turn, `CNc1ccc(/C=C/c2ccc(-c3nc4cc(OCCCF)ccc4o3)cc2)cc1` returned an inhibitory constant (Ki) of 0.45 nM. The Ki values of the last two compounds are within 1.5-fold of each other.
For the compound `CN(C)c1ccc(/C=C/c2ccc(-c3nc4cc(OCCF)ccc4s3)cc2)cc1`, the affinity corresponds to a Ki of 0.35 nM. This Ki and that of the compound before are within 1.5-fold of each other.
The figure for `Nc1ccc(/C=C/c2ccc(-c3nc4ccc(OCCCF)cc4o3)cc2)cc1` is 0.59 nM.
The value for `CN(C)c1ccc(/C=C/c2ccc(-c3nc4ccc(OCCCF)cc4s3)cc2)cc1` was 0.12 nM.
`CNc1ccc(/C=C/c2ccc(-c3nc4ccc(OCCCF)cc4s3)cc2)cc1`: the Ki worked out at 0.48 nM.
The figure for `CNc1ccc(/C=C/c2ccc(-c3nc4ccc(OCCF)cc4s3)cc2)cc1` is 0.52 nM; for `CN(C)c1ccc(/C=C/c2ccc(-c3nc4ccc(OCCF)cc4s3)cc2)cc1` it is 0.57 nM.
Compound `Nc1ccc(/C=C/c2ccc(-c3nc4ccc(OCCF)cc4s3)cc2)cc1` had an inhibitory constant (Ki) of 0.59 nM.
The value for `CN(C)c1ccc(/C=C/c2ccc(-c3nc4ccc(OCCCF)cc4o3)cc2)cc1` was 0.46 nM.
The value for `CNc1ccc(/C=C/c2ccc(-c3nc4ccc(OCCCF)cc4o3)cc2)cc1` was 0.68 nM; that for `CN(C)c1ccc(/C=C/c2ccc(-c3nc4ccc(OCCF)cc4o3)cc2)cc1` was 0.45 nM.
Turning to `CN(C)c1ccc(/C=C/c2ccc(-c3nc4cc(OCCCF)ccc4o3)cc2)cc1`, the Ki worked out at 0.47 nM.
On to `CN(C)c1ccc(/C=C/c2ccc(-c3nc4cc(OCCF)ccc4o3)cc2)cc1`, for which the Ki is 0.44 nM.
`CNc1ccc(/C=C/c2ccc(-c3nc4cc(OCCF)ccc4o3)cc2)cc1` had a Ki of 0.74 nM.
Consider `Nc1ccc(/C=C/c2ccc(-c3nc4cc(OCCCF)ccc4o3)cc2)cc1`, for which the affinity corresponds to a Ki of 0.45 nM.
The figure for `Nc1ccc(/C=C/c2ccc(-c3nc4ccc(OCCCF)cc4s3)cc2)cc1` is 0.55 nM; for `Nc1ccc(/C=C/c2ccc(-c3nc4cc(OCCCF)ccc4s3)cc2)cc1` it is 0.42 nM; for `[11CH3]Nc1ccc(-c2nc3ccc(O)cc3s2)cc1` [PITTSBURGH COMPOUND B] it is 0.77 nM.
